In ChEMBL document CHEMBL1148146, “14'-Hydroxymytoxin B and 16-hydroxyroridin E, two new cytotoxic trichothecenes from Myrothecium roridum” (J Nat Prod, 2002):
pIC50: −log10 of the molar value.

Tests used:
[1] = Cytotoxicity against human primary soft tissue sarcoma cells after overnight incubation by Alamar blue assay; format: functional, cell-based
Summary of the method: (§1)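 Primary tumor cell cultures that passed histological and cytological screening; thawed at 37 °C, resuspended in maintenance medium, live/dead counted, plated at 1.0 × 10^3 cells/well. Samples added at 1/10 cell suspension volume, overnight at 37 °C. Alamar Blue then added at 1/10 well volume; fluorescence (ex 530, em 590 nm) read at 3 h and 3 days post-dye. Percent inhibition versus untreated and cell-free controls gave IC50.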

[2] = Cytotoxicity against human high-grade leiomyosarcoma cells after overnight incubation by Alamar blue assay; format: functional, cell-based; summary of the method: as §1

| Structure (SMILES) | pIC50 [1] | pIC50 [2] |
| --- | --- | --- |
| C/C1=C\C(=O)OC[C@]23CCC(CO)=C[C@H]2O[C@@H]2C[C@@H](OC(=O)/C=C\C=C\[C@H]([C@@H](C)O)OCC1)[C@@]3(C)[C@]21CO1 | 13.34 | 13.07 |
| CC1=C[C@H]2O[C@@H]3C[C@@H](OC(=O)/C=C/C=C\C(OCCC4=CCOC4=O)C(C)O)[C@](C)([C@@]2(CO)CC1)[C@]31CO1 (stereo partly specified) | 13.52 | 13.74 |
| CC1=C[C@H]2O[C@@H]3C[C@@H](OC(=O)/C=C/C=C\C(OCCC4=CCOC4=O)C(C)O)[C@](C)([C@@]2(COC(=O)/C=C(\C)CCO)CC1)[C@]31CO1 (stereo partly specified) [TRICHOVERRITONE] | 12.89 | 13.59 |
